This passage reports cytotoxicity results from ChEMBL document CHEMBL4513216, “Probing the Open Global Health Chemical Diversity Library for Multistage-Active Starting Points for Next-Generation Antimalarials” (ACS Infect Dis, 2020).

Each structure is given as a SMILES string.

A short description of the series: Toxicity liver stage against HepG2, at 10uM. It counts as cell-based. More on the design: test concentration 10 uM, cell line HepG2-A16-CD81EGFP. The settings on record: human, HepG2-A16-CD81EGFP cells; read-out: INHIBITION
The gist of the method:
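Uninfected HepG2-A16-CD81EGFP cells, 3 × 10^3 per well, 1536-well, plated on prespotted compound at 10 μM final, parasite-free screening media added to match infected plates; puromycin 10 μM positive, DMSO 0.5% negative; run in parallel with 48 h PbLuc assay at 37 °C, 5% CO2; viability by CellTiter-Glo luminescence, normalized to controls.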

As for `O=C(c1ccco1)N1CCN2C[C@H](Oc3cncnc3)C[C@H]2C1`, the cytotoxicity at 10 µM is -2.97%.
The figure for `CN(C)C(=O)CN1C[C@H]2CC[C@@H](C1)N(Cc1ccccc1OCCO)C2` is 8.79%.
For `COc1ccc(CNC2CCCN(Cc3noc(C)n3)C2)cc1F` (stereo not given), the cytotoxicity at 10 µM is -12.5%.
The figure for `O=C(NCC(O)c1cccc(F)c1)C1CCN(C2CCCCC2)CC1` (stereo not given) is 7.07%.
Regarding `N#CCCCS(=O)(=O)N1CCC(CSc2ccccc2)C1` (stereo not given), the cytotoxicity at 10 µM is 1.7%.
The figure for `Cc1cc(NCCO)nc(N2CCN(C)CC2)c1C#N` is -17.4%; for `COc1ccc(OC)c(-n2cnnc2COC(C)C)c1` it is -6.57%; for `CC(NC(=O)NCCCc1n[nH]c(N)c1C#N)c1cccc(Cl)c1` (stereo not given) it is -4.14%.
As for `O=C(CCCNC(=O)C1CC1)Nc1cnn(-c2ccccc2Cl)c1`, the figure is -12.3%; as for `CS(=O)(=O)CCC(=O)NC1(c2cccc(Br)c2)CC1`, -11.1%; as for `CC(C)N1CCc2ncn(C)c2C1C(=O)N1CCOCC1` (stereo not given), 10.9%.
The figure for `Cc1[nH]c2nc(CNc3ccccc3Cl)nn2c(=O)c1C` is -1.29%; for `CN(Cc1cccnc1)C[C@@H]1OC[C@H]2CN(C(=O)C3CC3)CC[C@H]21` it is -136%; for `CCn1nc2c(cc1=O)CN(Cc1nc3ccccc3c(=O)[nH]1)CC2` it is -4.71%.
As to `COC(=O)Cn1c(=O)cc(C(F)F)c2c(C)nn(CC(F)F)c21`, the cytotoxicity at 10 µM is 6.2%.
As for `COc1cccc(CNC(=O)C(C)n2ccnc2C(C)C)c1OC` (stereo not given), the figure is -1.68%.
With `Cc1nn(C)c(N2CCCN(C)CC2)c1CNC(=O)CCC(C)C`, the cytotoxicity at 10 µM is -1.08%.
The figure for `CCC(=O)N1CCN(c2ccc(C(=O)OC)cc2)CC1C` (stereo not given) is -13.5%; for `Cc1ccc(CN2C[C@@H](C(=O)Nc3cccnc3)C[C@H]3OCC[C@H]32)o1` it is 3.82%; for `Cc1cccc(OCCC(=O)N2CCN(S(=O)(=O)N(C)C)CC2)c1C` it is 2.66%.
In the case of `CC(NC(C)(C)CN)c1ccccc1` (stereo not given), the cytotoxicity at 10 µM was 2.62%.
As for `Cc1noc(C)c1CN1CCO[C@H]2[C@H](Oc3ncccc3F)CC[C@@H]21`, the figure is 2.93%.
The figure for `Cc1cc(=O)[nH]c(-c2cccc(CN3CCCN4CCCC4C3)c2)n1` (stereo not given) is 1.46%.
The figure for `CC(C)C(Sc1nccn1C1CC1)C(=O)NCc1cccnc1` (stereo not given) is -5.83%; for `COc1cccc(CNc2cc(C)nc(-c3ccncc3)n2)c1O` it is 59.1%.
With `CCN(C(=O)CNc1cc(C)c(F)cc1C(N)=O)C1CC1`, the cytotoxicity at 10 µM worked out at 2.14%.
As for `Cc1c(C(=O)NCCCS(C)(=O)=O)cccc1-c1ccccn1`, the figure is 4.83%.
As for `CN1C(=O)CO[C@H]2CN(C(=O)c3ccc4c(c3)CCCC4)C[C@@H]21`, the figure is 5.45%; as for `CCN(C)S(=O)(=O)NCC(C)(O)c1ccsc1` (stereo not given), 1.83%.
As for `NCCC1CN(c2nc(-c3ccccc3)nc3c2CCNC3)CCO1` (stereo not given), the figure is -9.26%.
`CC(C)NC(=O)N1CCC(n2ccc(C(F)(F)F)n2)CC1`: the cytotoxicity at 10 µM came out at 3.02%.
As for `Cc1cc(CN(C)Cc2ccccc2N2CCCCC2)n[nH]1`, the figure is -2.98%; as for `Cc1ccc2oc(C(=O)N3CCC(C(=O)N4CCCC4)CC3)cc2n1`, -1.35%.
The figure for `O=C(C1CCC1)N1C2CCC(O)(CC2)C1CN1CCOCC1` (stereo not given) is -1.63%; for `CS(=O)(=O)N1CCCN(c2nccn3cnnc23)CC1` it is -8.85%; for `O=C(NC1CC(=O)N(C2Cc3ccccc3C2)C1)c1cc[n+]([O-])cc1` (stereo not given) it is -1.03%.
As for `CC(=O)N1C[C@H]2C3(CCN(S(C)(=O)=O)CC3)CC[C@@]2(C(=O)N(C)C)C1`, the figure is -1.16%.
On to `O=C(O)c1ccc2c(c1)C1(CCCCC1)CN2C(=O)c1cccs1`, for which the cytotoxicity at 10 µM was 3.01%.
As for `Cc1ncnc2c1CCN(C(=O)c1ccncc1F)CC2`, the figure is -71.1%; as for `O=C(C1=NN(Cc2ccccc2)c2ccccc2S1(=O)=O)N1CCCC1`, -4.65%.
The figure for `COc1ncc(NC(=O)Nc2cc(C)ccc2OC)cn1` is 2.76%.
The figure for `CN(Cc1nnnn1C1CC1)CC1COc2ccccc2O1` (stereo not given) is -5.79%.
On to `CC(c1cccnc1)N1CCN(CCO)CC1` (stereo not given), for which the cytotoxicity at 10 µM was -3.21%.
The figure for `c1ccc(CO[C@@H]2C[C@H]3CN(c4ncccn4)CCN3C2)nc1` is -7.49%; for `CC(C)[C@H]1CN(Cc2c[nH]cn2)C[C@@H]1NC(=O)CC1CCC1` it is -39%; for `CN(C(=O)NCCN1CCOCC1)C1CCN(c2ccccc2)C1=O` (stereo not given) it is -11.6%.
The figure for `Cc1nc(C2CCNCC2)cc(N(C)Cc2cc3cc(F)ccc3[nH]2)n1` is -10.7%; for `c1cncc(CN2CCn3c(Cn4cncn4)cnc3C2)c1` it is -70.9%.
Consider `CC(=O)N1CCN([C@@H]2CCC[C@@H](NC(=O)c3cccnc3)[C@H]2O)CC1`, for which the cytotoxicity at 10 µM is -0.00173%.
As for `CN1C(=O)[C@@H]2CC[C@H]1CN(C(=O)c1sccc1S(N)(=O)=O)C2`, the figure is 5.6%; as for `Cc1cccn2cc(CC(=O)N(CCN(C)C)CC3CCCO3)nc12` (stereo not given), 0.462%; as for `COc1cccc(Cn2cccc(C#N)c2=O)c1`, 11.3%.
The figure for `O=C(O)CCC(=O)Nc1nn(Cc2ccc(F)cc2)cc1Cl` is 13.8%.
`Cc1cc(-c2cnc(NC3CC3)nc2-c2ccc(C)o2)on1`: the cytotoxicity at 10 µM came out at 2.26%.
For `CN1CCOCC2(CCCN(C(=O)c3ccc(-n4cccc4)cc3)C2)C1` (stereo not given), the cytotoxicity at 10 µM was -98%.
Consider `O=C(Nc1cccn(Cc2ccc(F)cc2)c1=O)c1cnc[nH]1`, for which the cytotoxicity at 10 µM is 0.0616%.
As for `O=C(NCc1nncn1C1CC1)C1(c2cccc(F)c2)CCOCC1`, the figure is -2.07%; as for `Cn1cc(CNCCC(=O)NCc2ccccc2)c(-c2cccnc2)n1`, -2.19%; as for `CNc1nc(CNC(=O)Nc2cccc(-c3ncc(C)o3)c2)cs1`, -7.57%.
As for `CCO[C@@H]1CC[C@H]2[C@H]1OCCN2C(=O)c1ccc(OC)c(F)c1`, the figure is 15.7%; as for `COc1ccc(CN(Cc2ccsc2)CC2CCCO2)cn1` (stereo not given), -6.16%.
Take `CCCc1nc(CN2CCOC(Cn3cncn3)C2)cs1` (stereo not given): the cytotoxicity at 10 µM is -8.44%.
On to `CN(C)CC(=O)N1CC2(CCN(Cc3ccccc3)C2)C1`, for which the cytotoxicity at 10 µM amounted to 5.62%.
The figure for `CC(C)(O)CN1CCN(C(=O)c2cccn2Cc2ccncc2)CC1` is -2.59%.
The figure for `Cc1ccsc1-c1nccn1CCS(C)(=O)=O` is 3.03%.
As for `COc1cccc([C@@H]2CCN(Cc3cn(C)c4ccccc34)C[C@H]2O)c1`, the figure is 14.7%; as for `Cn1cc(CN2CCn3c(CNC(=O)c4cccn4C)cnc3C2)cn1`, -3.47%; as for `COc1cccc(CN2CCOC(c3cnccn3)C2)c1F` (stereo not given), 8.63%.
Consider `Cc1cccc2c1nc1n2[C@@H](CNC(=O)c2ccncc2)COC1`, for which the cytotoxicity at 10 µM was 3.04%.
The figure for `COc1ncccc1CNC(=O)NCCNS(C)(=O)=O` is -14.4%; for `CSC(C)C(=O)N(C)C1CCN(c2ccc(Cl)cc2)CC1` (stereo not given) it is 0.204%.
Turning to `CN(C)CC(=O)N1CCC2(CCc3ccc(-c4ccncc4)cc32)CC1`, the cytotoxicity at 10 µM came out at 6.34%.
The figure for `CCN1CCOCC2(CCCN(C(=O)c3conc3C)C2)C1` (stereo not given) is 2.82%; for `Cc1ccc(C)c(OCC(=O)NC2CCN(c3ccccn3)CC2)c1` it is -3.42%.
As for `CC(=O)N1CCN(C(=O)NCc2ccc(Cl)s2)CC1`, the figure is -15.4%.
Regarding `CC(C)N1CCN(S(=O)(=O)c2ncn(C)c2Cl)CC1`, the cytotoxicity at 10 µM was determined as 13.9%.
As for `CSc1ccc(-c2nc(CN3CCC(C(N)=O)CC3)c(C)o2)cc1`, the figure is 4.58%; as for `COCC1c2c(cnn2CC2CC2)CCN1Cc1ccc(OC)cc1` (stereo not given), 83.3%.
`CN(C(=O)NCc1ccncc1)C1CCN(c2ccccc2)C1=O` (stereo not given): the cytotoxicity at 10 µM was -13.5%.
As for `CC(C)N1CCC(CN2CCn3nc(CNC(=O)N(C)C)cc3C2)CC1`, the figure is 1.09%; as for `COc1ccc(OCCNCCn2cccn2)cc1`, 2.05%.
In the case of `CNC(=O)COc1c(F)cc(Br)cc1C(C)=O`, the cytotoxicity at 10 µM was 1.44%.
As for `N[C@@H](Cc1ccccc1)c1nnc(S(=O)(=O)Cc2ccccc2)o1`, the cytotoxicity at 10 µM was determined as 13.3%.
Turning to `CCn1cc(Cl)c(C(=O)NCc2cnn(C)c2)n1`, the cytotoxicity at 10 µM is -4.41%.
The figure for `Cc1csc(CN2CC[C@H]3C[C@@H](c4nc(C)no4)O[C@@H]3C2)n1` is 3.8%; for `COC(=O)[C@H](C)NC(=O)COc1nn(C)c2nc(C)cc(C)c12` it is -2.53%; for `N#Cc1ccnc(N2CCN(CC(O)c3c(F)cccc3F)CC2)c1` (stereo not given) it is -5.43%.
The figure for `O=C1[C@H]2CN(CC3CCOCC3)C[C@H]2CN1Cc1cccc(F)c1` is -118%.
The figure for `CC(C)c1cc(NC(=O)CN2CCc3ccccc3C2)on1` is -4.89%; for `Cc1cc(NC(=O)CCN2CCn3c(nnc3C3CC3)C2)no1` it is 7.11%; for `CCn1ncc2c1C(COC)N(C(=O)c1ccc3c(c1)OCO3)CC2` (stereo not given) it is 8.1%.
`NC(=O)CN(Cc1ncc(-c2ccc(F)cc2)o1)C1CCCC1`: the cytotoxicity at 10 µM is -6.19%.
The figure for `CCN(C(=O)CN1CCCN(c2nc(C)ns2)CC1)C1CC1` is -4.08%; for `Cc1cc(C)nc(-n2nc(C)c3c2NC(=O)CSC3c2cnn(C)c2)n1` (stereo not given) it is -36.5%.
Regarding `CCNC(=O)N1CCCC(c2noc(CC)n2)C1` (stereo not given), the cytotoxicity at 10 µM is -2.45%.
